In test [1] the test system is Rattus norvegicus. The experiment in a line: Ability to inhibit norepinephrine uptake in rat atria was determined at 243 umol/kg. It counts as functional. The method in brief:
(§1)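 Male Sprague-Dawley rats (120 ± 10 g) got the dose in 0.9% saline with 0.1% ascorbic acid, 0.2 mL i.v. via the left femoral vein under light halothane. Controls got vehicle. At 24 h, atria were cut into four 10-15 mg pieces and incubated 30 min at 37 °C under 95% O2/5% CO2 in Krebs-Ringer bicarbonate (pH 7.35) with 10^-7 M [3H]NE. A 10 min washout followed, then HClO4 extracts were counted. Inhibition = control minus treated, 12 determinations from 3 rats, mean ± SD.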

Test [2] has as its system Rattus norvegicus. The experiment in a line: Ability to inhibit norepinephrine uptake in rat atria was determined at 122 umol/kg. The format is functional. The method in brief: as §1
For test [3], the system named is Rattus norvegicus. Kind of test: Ability to inhibit norepinephrine uptake in rat atria was determined at 486 umol/kg. The format is functional. The gist of the method: as §1
Test [4] deals with Rattus norvegicus. The experiment in a line: Ability to inhibit norepinephrine uptake in rat atria was determined at 24 uM/kg. The format is functional. The method in brief: as §1
The subject of test [5] is Rattus norvegicus. The experiment in a line: Ability to inhibit norepinephrine uptake in rat atria was determined at 97 umol/kg. The format is functional. The gist of the method: as §1
Test [6] deals with Rattus norvegicus. Kind of test: Ability to inhibit norepinephrine uptake in rat atria was determined at 49 uM/kg. It counts as functional. The gist of the method:
as §1

Test [7] has as its system Rattus norvegicus. The experiment in a line: Ability to inhibit norepinephrine uptake in rat atria was determined at 73 uM/kg. It counts as functional. The method in brief:
as §1

Test [8] deals with Rattus norvegicus. Kind of test: Ability to inhibit norepinephrine uptake in rat atria was determined at 730uM/kg; b denotes 'Rats expired with in 30 min after injection'. It counts as functional, organism-based. The method in brief:
as §1

Test [9] concerns Rattus norvegicus. Kind of test: Ability to inhibit norepinephrine uptake in rat atria was determined at 365 umol/kg. It counts as functional. The gist of the method: as §1
The subject of test [10] is Rattus norvegicus. The experiment in a line: Ability to inhibit norepinephrine uptake in rat atria was determined at 486uM/kg; b denotes 'Rats expired with in 30 min after injection'. The format is functional, organism-based. The method in brief:
as §1

The test system of test [11] is Rattus norvegicus. Kind of test: Ability to inhibit norepinephrine uptake in rat atria was determined at122uM/kg; b denotes 'Rats expired with in 30 min after injection'. It counts as functional, organism-based. The method in brief: as §1
In test [12] the test system is Rattus norvegicus. The experiment in a line: Ability to inhibit norepinephrine uptake in rat atria was determined at 243uM/kg; b denotes 'Rats expired with in 30 min after injection'. It counts as functional, organism-based. The gist of the method:
as §1

The test system of test [13] is Rattus norvegicus. Kind of test: Ability to inhibit norepinephrine uptake in rat atria was determined at 365uM/kg; b denotes 'Rats expired with in 30 min after injection'. It counts as functional, organism-based. The gist of the method:
as §1

As to `NCCc1cc(O)c(Br)cc1O`, the inhibition in vivo – broadly, the percentage by which the read-out fell short of the control – at 243 µmol/kg in the test on Rattus norvegicus [1] is 10%. In the test with Rattus norvegicus [2], this compound came in with an inhibition in vivo at 122 µmol/kg of 0%.
In the case of `NCCc1cc(O)c([N+](=O)[O-])cc1O`, in the test on Rattus norvegicus [3], the inhibition in vivo at 486 µmol/kg stood at 0%.
The compound `N#Cc1cc(O)c(CCN)cc1O` registered an inhibition in vivo at 486 µmol/kg in the test on Rattus norvegicus [3] of 0%.
For `NCCc1cc(O)c(O)cc1O` [OXIDOPAMINE], the Inhibition (commonly the drop in the measured response relative to a control, in per cent) was 45% in the test with Rattus norvegicus [4], 68% with Rattus norvegicus [6] and 74% in the test on Rattus norvegicus [7]. This compound also displayed an inhibition in vivo at 97 µmol/kg in the test on Rattus norvegicus [5] of 79%. Also, the inhibition in vivo at 243 µmol/kg in the test on Rattus norvegicus [1] is 85%. In addition, the inhibition in vivo at 122 µmol/kg in the test on Rattus norvegicus [2] stood at 79%. This compound displayed an inhibition in vivo at 486 µmol/kg in the test on Rattus norvegicus [3] of 87%.
For `Cc1cc(O)c(CCN)cc1O`, the inhibition entry in the test with Rattus norvegicus [8] and in the test on Rattus norvegicus [10] was “Rats expired within 30min after injection” in each case. The compound also displayed an inhibition in vivo at 365 µmol/kg in the test on Rattus norvegicus [9] of 24%. In the test on Rattus norvegicus [1], this compound gave an inhibition in vivo at 243 µmol/kg of 27%. Further, the inhibition in vivo at 122 µmol/kg in the test with Rattus norvegicus [2] amounted to 19%. In addition, the Inhibition in the test on Rattus norvegicus [7] was found to be 16%.
Compound `NCCc1cc(O)ccc1O` registered an inhibition in vivo at 486 µmol/kg in the test on Rattus norvegicus [3] of 0%.
`NCCc1cc(O)c(Cl)cc1O` registered an inhibition in vivo at 486 µmol/kg with Rattus norvegicus [3] of 0%.
In the case of `COc1cc(O)c(CCN)cc1O`, the inhibition entry with Rattus norvegicus [8] and in the test on Rattus norvegicus [10] was “Rats expired within 30min after injection” throughout. The compound further had an inhibition in vivo at 365 µmol/kg with Rattus norvegicus [9] of 26%.
As to `NCCc1cc(O)c(C(=O)O)cc1O`, the inhibition in vivo at 486 µmol/kg in the test with Rattus norvegicus [3] came to 0%.
Regarding `NCCc1cc(O)c(N)cc1O`, the inhibition entry in the test with Rattus norvegicus [8], in the test on Rattus norvegicus [10], in the test with Rattus norvegicus [11], with Rattus norvegicus [12] and in the test with Rattus norvegicus [13] was “Rats expired within 30min after injection” each time. The values for the Inhibition in the test on Rattus norvegicus [4], with Rattus norvegicus [6] and in the test on Rattus norvegicus [7] were 20%, 60% and 80%, respectively. The inhibition in vivo at 97 µmol/kg in the test on Rattus norvegicus [5] came out at 91%.

The values above are taken from ChEMBL document CHEMBL1122635, “Synthesis and physicochemical and neurotoxicity studies of 1-(4-substituted-2,5-dihydroxyphenyl)-2-aminoethane analogues of 6-hydroxydopamine” (1984).
